For test [1], the target named is Small conductance calcium-activated potassium channel protein 2 (Rattus norvegicus) (UniProt P70604). Briefly: Inhibition of recombinant rat SK2 expressed in HEK293 cells at 10 nM and holding potential at 0 mV and ramp voltage from -100 to 100 mV by whole cell patch clamp method relative to control. The class given is cell-based.
Test [2] relates to MDA-MB-435. Briefly: Inhibition of cell migration in human MDA-MB-435 cells transfected with lentivrus-encoding shRNA against SK3 by matrigel invasion method relative to control. The class given is functional. The gist of the method: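 MDA-MB-435s cells lacking SK3 expression were exposed to peptides at 100 nM. Migration is given as migrating cells with peptide divided by migrating cells under control conditions (means ± SEM, N = 4, n = 12). Groups were compared by Kruskal–Wallis with post hoc tests.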

Test [3] deals with T1, Small conductance calcium-activated potassium channel protein 3 (Homo sapiens, UniProt Q9UGI6). The experiment in a line: Inhibition of recombinant human SK3 expressed in HEK293T cells assessed as reduction in channel current with holding potential 0 mV and ramp voltage from -100 to 100 mV by whole cell patch clamp method. In kind it is cell-based, HEK-293T. In outline:
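HEK293T stably expressing recombinant human SK3, whole-cell recording at pCa 6. Ramp −100 to 100 mV, 500 ms, from 0 mV holding; current at 0 mV taken as SKCa-only. Concentration–response curves fitted for EC50 (means ± SEM, n = 3–8).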
Background: In patch-clamp work, channel activity is measured electrically.

In test [4] the target is T1, Small conductance calcium-activated potassium channel protein 3. The experiment in a line: Inhibition of recombinant human SK3 expressed in HEK293T cells at 10 nM and holding potential at 0 mV and ramp voltage from -100 to 100 mV by whole cell patch clamp method relative to control. The class given is cell-based. The following applies: HEK-293T.
The target is the same in test [5]. The experiment in a line: Inhibition of SK3-dependent cell migration in human MDA-MB-435 cells assessed as ratio of total cells migrating by matrigel invasion method relative to control. The class given is cell-based.
The target is the same in test [6]. Briefly: Inhibition of recombinant human SK3 expressed in HEK293T cells assessed as ratio of amplitude of outward current blocked in presence and absence of compound at 1 nM and holding potential at 0 mV and ramp voltage from -100 to 100 mV by whole cell patch clamp method relative to control. In kind it is cell-based. The gist of the method:
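Whole-cell patch clamp on HEK293T cells expressing recombinant human SK3, pCa 6. Ramp from −100 to 100 mV over 500 ms, holding at 0 mV; currents analysed at 0 mV. Peptide at 1 nM, then 100 nM apamin to block residual SKCa current. Inhibition = ratio of outward current amplitude blocked at 1 nM to amplitude without compound.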

The test system of test [7] is MDA-MB-435. The experiment in a line: Inhibition of cell migration in human MDA-MB-435 cells expressing SK3 by matrigel invasion method relative to control.

Data on two compounds can be found in ChEMBL document CHEMBL4725389, “Novel Blocker of Onco SK3 Channels Derived from Scorpion Toxin Tamapin and Active against Migration of Cancer Cells” (ACS Med Chem Lett, 2020).

Calls of active or inactive are those of the source. The calls are words filed in the database; no cut-off is given here. Positions of bridges follow the written chain, without caps; N, C: chain ends. Residues, ends and D or L forms follow the SMILES beside them. Where only a bound is given, the exact number is not on record here.

T1 sequence (Q9UGI6 whole entry): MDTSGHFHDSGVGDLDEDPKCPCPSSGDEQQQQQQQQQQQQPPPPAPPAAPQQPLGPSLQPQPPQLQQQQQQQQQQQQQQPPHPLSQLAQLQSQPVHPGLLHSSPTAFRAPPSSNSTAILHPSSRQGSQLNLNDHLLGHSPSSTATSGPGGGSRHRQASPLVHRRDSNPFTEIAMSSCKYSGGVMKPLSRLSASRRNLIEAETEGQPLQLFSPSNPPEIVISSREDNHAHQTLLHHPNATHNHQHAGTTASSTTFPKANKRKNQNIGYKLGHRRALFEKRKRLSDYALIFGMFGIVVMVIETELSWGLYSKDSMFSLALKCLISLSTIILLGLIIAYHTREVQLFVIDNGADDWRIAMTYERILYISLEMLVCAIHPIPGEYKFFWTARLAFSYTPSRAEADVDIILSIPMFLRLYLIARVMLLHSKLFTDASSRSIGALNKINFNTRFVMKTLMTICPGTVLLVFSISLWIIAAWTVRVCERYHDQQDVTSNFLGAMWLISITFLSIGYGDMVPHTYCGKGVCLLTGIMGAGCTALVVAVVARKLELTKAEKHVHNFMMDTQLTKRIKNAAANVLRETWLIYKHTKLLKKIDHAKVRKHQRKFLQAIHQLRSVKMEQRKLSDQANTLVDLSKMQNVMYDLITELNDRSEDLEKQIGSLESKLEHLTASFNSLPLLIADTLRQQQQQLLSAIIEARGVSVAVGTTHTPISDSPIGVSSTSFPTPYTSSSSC
Small conductance calcium-activated potassium channel protein 2 (Rattus norvegicus), sequence (P70604 whole entry): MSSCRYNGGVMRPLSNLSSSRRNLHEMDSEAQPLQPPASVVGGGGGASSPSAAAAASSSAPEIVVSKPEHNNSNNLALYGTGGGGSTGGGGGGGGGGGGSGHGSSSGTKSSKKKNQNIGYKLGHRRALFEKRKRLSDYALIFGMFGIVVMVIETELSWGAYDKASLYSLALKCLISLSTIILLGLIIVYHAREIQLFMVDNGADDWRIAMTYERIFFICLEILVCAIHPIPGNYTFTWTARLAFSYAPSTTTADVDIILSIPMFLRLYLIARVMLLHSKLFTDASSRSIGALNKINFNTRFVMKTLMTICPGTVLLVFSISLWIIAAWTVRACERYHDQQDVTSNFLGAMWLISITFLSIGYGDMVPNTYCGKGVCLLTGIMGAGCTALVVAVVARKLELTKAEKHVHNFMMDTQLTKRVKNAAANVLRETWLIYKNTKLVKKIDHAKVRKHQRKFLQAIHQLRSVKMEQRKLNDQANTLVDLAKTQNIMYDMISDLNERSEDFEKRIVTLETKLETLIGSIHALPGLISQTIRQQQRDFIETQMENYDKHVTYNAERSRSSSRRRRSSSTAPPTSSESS

As usually defined, the inhibition is the drop in the measured response relative to a control, in per cent. For orientation: EC50 means the concentration giving half of the maximal effect. Take `CC[C@H](C)[C@@H]1NC(=O)[C@@H]2CSSC[C@H](NC(=O)[C@H](Cc3ccccc3)NC(=O)[C@H](C)N)C(=O)N[C@@H](CC(N)=O)C(=O)N[C@@H](CC(C)C)C(=O)N[C@@H](CCCNC(=N)N)C(=O)N[C@@H](CCCNC(=N)N)C(=O)N[C@H]3CSSC[C@H](NC(=O)[C@H](CCC(=O)O)NC(=O)[C@H](CCC(=O)O)NC(=O)CNC1=O)C(=O)N[C@@H](CCCCN)C(=O)N[C@H](C(=O)N[C@H](C(=O)N1CCC[C@H]1C(=O)N[C@@H](Cc1ccc(O)cc1)C(=O)O)C(C)C)CSSC[C@H](NC(=O)[C@H](CO)NC(=O)[C@H](CC(C)C)NC(=O)[C@H](CCC(=O)O)NC3=O)C(=O)N[C@@H](CCCNC(=N)N)C(=O)N[C@@H](CO)C(=O)N[C@@H](CC(C)C)C(=O)NCC(=O)N[C@@H](CC(C)C)C(=O)N[C@@H](CC(C)C)C(=O)NCC(=O)N[C@@H](CCCCN)C(=O)N2` (H-AFCNLRRCELSCRSLGLLGKCIGEECKCVPY-OH; disulfide 3-21, 8-26, 12-28): the inhibition in test [1] was > 85%; in test [4], 40%; in test [6] it was 25%. For the same compound, the inhibition result (in the test with MDA-MB-435 [2]; in test [5]) was “inactive” in each case. The EC50 in test [3] came out at 2.6 nM.

Turning to `CC[C@H](C)[C@@H]1NC(=O)[C@@H]2CSSC[C@H](NC(=O)[C@H](Cc3ccccc3)NC(=O)[C@H](C)N)C(=O)N[C@@H](CC(N)=O)C(=O)N[C@@H](CC(C)C)C(=O)N[C@@H](CCCNC(=N)N)C(=O)N[C@@H](CCCNC(=N)N)C(=O)N[C@H]3CSSC[C@H](NC(=O)[C@H](CCCCN)NC(=O)[C@H](CCC(=O)O)NC(=O)CNC1=O)C(=O)N[C@@H](CCC(=O)O)C(=O)N[C@H](C(=O)N[C@H](C(=O)N1CCC[C@H]1C(=O)N[C@@H](Cc1ccc(O)cc1)C(=O)O)C(C)C)CSSC[C@H](NC(=O)[C@H](CO)NC(=O)[C@H](CC(C)C)NC(=O)[C@H](CCC(=O)O)NC3=O)C(=O)N[C@@H](CCCNC(=N)N)C(=O)N[C@@H](CO)C(=O)N[C@@H](CC(C)C)C(=O)NCC(=O)N[C@@H](CC(C)C)C(=O)N[C@@H](CC(C)C)C(=O)NCC(=O)N[C@@H](CCCCN)C(=O)N2` (H-AFCNLRRCELSCRSLGLLGKCIGEKCECVPY-OH; disulfide 3-21, 8-26, 12-28), the “inhibition (INH)” value in the test with MDA-MB-435 [7] is on record as 45.9%. The inhibition is 40% in test [1], > 85% in test [4], 76.5% in test [5] (concentration not given here) and 73% in test [6]. The concentration for a half-maximal effect (EC50) in test [3] came to 0.38 nM.
